High-throughput results: PubChem BioAssay, Broad Institute
PAX8 reporter: inhibitors of PAX8-driven TPO luciferase reporter, primary screen, RMG-I cells, single concentration. SteadyGlo, 24 h. inhibition, % at 12.6 µM. 1.2% of 360,000 active. AID 652154, 2013;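 active = mean replicate inhibition at least 60% with every replicate also reaching 60%; inconclusive = only one of the two criteria is met; inactive = mean below 60% and not all replicates reaching 60%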;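 also: luciferase light reporting Pax8 driven TPO promoter activity; plate controls were median of neutral control wells for no effect and mitoxantrone controls for full effect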
aSyn 5UTR inh: MLPCN primary screen, SNCA 5' untranslated region; alpha-synuclein 5'UTR reporter, inhibitor activity; inhibition, % (tested at 7.5 µM); 0.82% of 300,000 active; in the data active = inhibition above about 60%; inconclusive = no clear call, values can overlap the other calls;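 also: H4 neuroglioblastoma cells stably carrying SNCA 5'UTR luciferase fusion; 0% = DMSO wells and 100% = positive control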
LMP1 NFkB inh: EBV LMP1-driven NF-kappaB luciferase reporter inhibitors, primary screen, cell-based, luminescence, single point; LMP1-induced NF-kappaB luciferase reporter cells; inhibition, % at 12.5 µM; 0.69% of 350,000 active; in the data active = inhibition above about 41%; inconclusive = no clear call, values can overlap the other calls;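 also: 0% = neutral control wells and 100% = reference inhibitor control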
Shn3 3UTR inh: reduction of Shn3 3'UTR firefly luciferase signal, primary screen, Schnurri-3 inhibitor project, cell-based, Clone20 osteoblasts, set 2 | Clone20 osteoblast Shn3 3'UTR firefly luciferase, 24 h | inhibition, % at 12.5 µM | 0.52% of 360,000 active | AID 588674, 2011;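 active = mean inhibition of at least 75% with every replicate also reaching 75%; inconclusive = mean inhibition at least 75% but some replicate below; inactive = mean inhibition below 75%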;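 also: 0% = median of neutral control wells and 100% = pilot-screen positive control compound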
FN deposit inh: inhibitors of fibronectin matrix deposition, primary screen, AH1F cells, Alexa488-fibronectin fluorescence, plate reader; AH1F fibroblasts, overnight; inhibition, % at 12.6 µM; 0.086% of 350,000 active; AID 743247, 2014;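 active = mean inhibition across replicates of 30% or more, regardless of how many single replicates reach that level; inconclusive = mean under 30% yet at least half of replicates reach 30%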;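 also: positive control wells lacked labelled fibronectin entirely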
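Material – AH1F fibroblast monolayer, labelled fibronectin deposition · Reagent – labelled fibronectin 24 nM · Timing – 1 h adhesion, overnight exposure · Measured by – fluorescence at 485 nm excitation, 525 nm emission · Read-out – inhibition of fibronectin deposition signal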
EWS-Fli inh: EWS/Fli-driven NR0B1 reporter inhibitors, primary screen, A673 cells, NR0B1 luciferase, luminescence, MLPCN library | 0.67% of 350,000 active | inhibition, % at 12.6 µM | viability-normalised;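 active = mean inhibition of at least 50% after viability correction, with every replicate also passing that limit; inconclusive = mean reaches 50% but only one of two replicates passes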;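 also: firefly luciferase signal divided by Alamar Blue viability fluorescence both relative to DMSO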
An asterisk follows results filed as active; ? = inconclusive; . = no result shown; ! = not confirmed by another sample. An excerpt weighted towards active compounds, which were near 2.1% of everything screened.

SMILES	PAX8 reporter	aSyn 5UTR inh	LMP1 NFkB inh	Shn3 3UTR inh	FN deposit inh	EWS-Fli inh
CC(=O)Nc1ccc(S(=O)(=O)Nc2ccc(Cl)cn2)cc1	-5	13	3	-2	-4	-2
O=C(N[C@@H]1CC[C@H](CCNC(=O)C2CCCC2)O[C@H]1CO)c1ccncc1	0	.	.	.	.	2
O=C(NCc1ccccc1)C1=C[C@@H](c2csc3ccccc23)C[C@@H](OCCCCO)O1	77*	95*	.	.	-16	34
OC(CNCCc1ccccc1)COc1ccc(OCC(O)CNCCc2ccccc2)cc1 (stereo unspecified)	14	107*	-106	.	9	21
NC(=O)c1[nH]cnc1N=NN(CCO)Cc1ccccc1	74*	.	2	10	-6	-7
COC1=C(N)C(=O)c2nc(-c3nc(C(=O)O)c(C)c(-c4ccc(OC)c(OC)c4O)c3N)ccc2C1=O	.	.	.	114*	.	.
C[C@@H]1CCCCO[C@@H](CN(C)Cc2ccc(Cl)c(Cl)c2)[C@@H](C)CN([C@H](C)CO)C(=O)c2cc(NC(=O)Nc3ccc(F)cc3)ccc2O1	48	.	.	.	.	2
C[C@H](NC(=O)C[C@@H]1CC[C@@H](NC(=O)C2CCOCC2)[C@H](CO)O1)c1ccccc1	-4	.	.	.	-3	-2
CCOc1cccc(/C=N/NC(=S)Nc2cc(S(=O)(=O)N3CCOCC3)ccc2N2CCOCC2)c1O	51	81*	9	82	-2	-4
C[C@@H](C(=O)Nc1ccc2c(c1)OCCO2)n1c(=O)[nH]c2ccccc2c1=O	-92	-12	43*	10	0	.
C[C@@H]1CN([C@@H](C)CO)C(=O)c2cc(NS(=O)(=O)c3ccc(F)cc3)ccc2O[C@@H](C)CCCCO[C@@H]1CN(C)Cc1ccc(C(F)(F)F)cc1	88*	.	.	.	-3	0
C[C@H]1CN([C@@H](C)CO)C(=O)c2cc(-c3cccnc3)cnc2O[C@H]1CN(C)C(=O)C1CCC1	.	.	.	.	.	-5
CC(C)CNc1nc(N)c([N+](=O)[O-])c(N2CCCCCC2)n1	0	10	13	57	1	6
CC(=O)Nc1nc2ccccc2n1Cc1ccccc1Cl	36	87*	-38	6	9	22
C[C@H](CO)N1C[C@H](C)[C@H](CN(C)C(=O)Nc2ccc(-c3cccs3)cc2)OCc2cnnn2CCCC1=O	72*	.	4	-12	1	-13
Cc1cccc(NS(=O)(=O)c2ccc(-c3cnc(C4CC4)o3)cc2)c1C	75*	100*	8	29	-4	.
CS(=O)(=O)n1nc(-c2ccc(Cl)cc2)nc1N	-38	6	-8	2	2	-16
C/C=C/c1ccc2c(c1)O[C@H](CN(C)Cc1ccc(F)cc1)[C@@H](C)CN([C@@H](C)CO)S2(=O)=O	.	.	.	.	0	32
COc1ccc(NC(=O)N(C)C[C@H]2OCCCC[C@H](C)Oc3ccc(N(C)C)cc3C(=O)N([C@H](C)CO)C[C@@H]2C)cc1	-7	.	.	.	.	-7
C[C@@H]1CN([C@@H](C)CO)C(=O)Cc2cc(NC(=O)Nc3ccc(C(F)(F)F)cc3)ccc2O[C@@H]1CN(C)C(=O)Nc1ccc2c(c1)OCO2	?	.	.	.	.	68*
Cc1noc(C)c1S(=O)(=O)Nc1ccc2c(c1)C(=O)N([C@H](C)CO)C[C@H](C)[C@@H](CN(C)Cc1ccc(Cl)c(Cl)c1)OCCCC[C@H](C)O2	21	.	.	.	.	.
O=C(CN1C(=O)/C(=C\C=C\c2ccccc2)SC1=S)Nc1ccc(F)cc1	-17	-41	6	6	-5	-1
C=CCN1C(=O)[C@]2(O[C@H](CCn3cc([C@H](O)c4ccccc4)nn3)[C@@H]([Si](C)(C)c3ccc(OC)cc3)[C@@H]2C)c2cc(N3CCOC3=O)ccc21	1	.	.	.	.	16
CCOc1cc(N2CCOCC2)c(OCC)cc1NC(=O)COc1ncnc2ccccc12	18	24	0	1	7	.
Clc1ccc2nc(N3CCCCC3)[nH]c2c1	.	-123	-20	-89	.	.
SMILES	PAX8 reporter	aSyn 5UTR inh	LMP1 NFkB inh	Shn3 3UTR inh	FN deposit inh	EWS-Fli inh
CN(C)c1ncnc2c1ncn2C1OC(CO)C(O)C1O (stereo unspecified)	.	108*	36	96*	.	.
COc1ccc(N=Nc2ccc(O)c3ncccc23)cc1	49	44	?	91*	5	15
O=C(N/N=C\c1c(O)ccc2ccccc12)c1cncc(Br)c1	65*	62*	38	87*	5	0
O=C(COC(=O)c1ccc(O)cc1)c1ccc2c(c1)OCCO2	-132	.	-27	-94	.	-62
CC(=O)/C=C/c1ccccc1O	10	-25	52*	-5	4	5
CCN(CC)c1ccc(C(=C2C=CC(=[N+](CC)CC)C=C2)c2ccc(N(CC)CC)cc2)cc1	113*	.	36	89*	60*	34
Cc1cccc(-c2noc(CN(C(=O)c3ccc4c(c3)OCO4)C(C)C)n2)c1	.	-2	2	0	.	.
CNC(=S)N/N=C/c1ccc(-c2cccc(C(=O)O)c2)o1	-36	15	15	-51	-3	12
O=C(N=Nc1c(O)[nH]c2ccc(Br)cc12)c1cc(-c2cccs2)nc2ccccc12	13	81*	33	82	0	18
C[C@@H]1CN([C@@H](C)CO)C(=O)Cc2cc(NS(=O)(=O)c3ccccc3)ccc2O[C@H]1CN(C)Cc1ccc(C(F)(F)F)cc1	92*	.	.	.	.	.
C[C@H](CO)N1C[C@H](C)[C@H](CN(C)Cc2ccc(C(=O)O)cc2)Oc2ccc(NC(=O)Nc3ccc(F)cc3)cc2C1=O	-9	.	.	.	-5	-4
COc1ccc(C2=Nn3c(nnc3-c3ccccc3OC)SC2)cc1OC1CCOC1 (stereo unspecified)	68*	.	24	12	-18	36
Cc1ccc(S(=O)(=O)N[C@H]2C=C[C@H](CC(=O)N3CCN(c4ccccc4)CC3)O[C@@H]2CO)cc1	11	.	.	.	1	-2
COc1ccc(S(=O)(=O)Nc2ccc3c(c2)CC(=O)N([C@@H](C)CO)C[C@H](C)[C@H](CN(C)S(=O)(=O)c2ccccc2)O3)cc1	-2	.	.	.	.	6
COc1ccc(-c2cnnc(N/N=C/c3ccc(-c4ccc([N+](=O)[O-])cc4)o3)n2)cc1	12	.	3	4	-11	53*
CC1CCC(C(C)C)C(OC(=O)CSc2nccc(=O)[nH]2)C1 (stereo unspecified)	.	10	-8	-19	-1	.
O=C(CSc1nc2ccccc2s1)NCCOc1ccccc1	93*	-37	2	-7	13	-32
COc1cccc(C(=O)NNC(=O)c2ccccc2)c1	-38	-113	-7	-37	5	-49
N/C(=N\OC(=O)c1ccc([N+](=O)[O-])cc1)c1cccnc1	-3	-92	-8	-91	-6	-15
COCC(=O)N(C)c1nnc(-c2ccc([N+](=O)[O-])cc2)s1	.	-22	4	-11	.	.
O=C(Nc1ccc(N2CCOCC2)c(Cl)c1)c1ccc([N+](=O)[O-])o1	71*	-56	-73	81	.	14
COc1c(F)cccc1C1=CC(=O)C[C@H](c2ccc3c(c2)OCO3)C1	-15	.	5	-19	1	-6
